Source: ChEMBL document CHEMBL3352174, “Identification of a New RXRα Antagonist Targeting the Coregulator-Binding Site” (ACS Med Chem Lett, 2014)
Residue numbers refer to the chain shown, from its start. Calls of active or inactive are those of the source. No cut-off for these calls is given here.

Columns and labels:
[1] = molecular target: Retinoic acid receptor alpha/Retinoid X receptor alpha (Homo sapiens) (UniProt P10276+P19793); assay: Antagonist activity against RXRalpha/RARalpha ligand binding domain (unknown origin) expressed in human HEK293T cells assessed as inhibition of 9-cis-RA/T09-induced receptor transactivation at 2 and 10 uM after 18 hrs by luciferase reporter gene based mammalian one-hybrid assay; type: cell-based; conditions: HEK-293T
[2] = molecular target: T1, Retinoic acid receptor RXR-alpha (Homo sapiens) (UniProt P19793); assay: Antagonist activity against RXRalpha delta80 mutant (unknown origin) expressed in human A549 cells assessed as reduction in TNFalpha-induced interaction of Myc-tagged RXRalpha- delta80 with p85alpha by co-immunoprecipitation assay; type: cell-based
T1 sequence (whole entry): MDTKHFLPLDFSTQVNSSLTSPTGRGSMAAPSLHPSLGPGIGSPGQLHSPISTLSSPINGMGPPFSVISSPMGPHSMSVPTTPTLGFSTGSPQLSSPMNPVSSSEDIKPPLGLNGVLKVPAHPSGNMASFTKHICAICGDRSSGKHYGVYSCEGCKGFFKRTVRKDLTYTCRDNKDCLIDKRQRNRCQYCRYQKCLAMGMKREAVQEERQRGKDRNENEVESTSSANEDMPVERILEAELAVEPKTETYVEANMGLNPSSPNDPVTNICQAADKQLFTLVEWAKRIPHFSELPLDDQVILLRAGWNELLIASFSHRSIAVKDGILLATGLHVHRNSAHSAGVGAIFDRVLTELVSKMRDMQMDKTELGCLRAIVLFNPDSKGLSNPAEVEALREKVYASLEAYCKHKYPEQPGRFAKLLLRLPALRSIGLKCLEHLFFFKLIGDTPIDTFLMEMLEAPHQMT
Outline: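 A549 cells were transfected with Myc-RXRα-Δ80 (truncated RXRα mimic) and treated with or without TNFα and/or compound. Anti-Myc immunoprecipitates were immunoblotted for endogenous p85α and Myc-RXRα-Δ80. One of three to five similar experiments shown.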

[3] = system: T2, Retinoic acid receptor RXR-alpha (Homo sapiens), P19793 [C432W]; assay: Antagonist activity against RXRalpha C432W/F313A mutant (unknown origin) expressed in human HEK293T cells assessed as inhibition of constitutive receptor transactivation at 1 to 10 uM after 18 hrs by luciferase reporter gene based mammalian one-hybrid assay; conditions: HEK-293T
T2 sequence (whole entry): T1 sequence (whole entry) with C432W

HepG2 = assay: Induction of apoptosis in human HepG2 cells assessed as PARP cleavage at 5 and 10 uM by immunoblotting method; type: functional, cell-based
Outline: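 A549 or HepG2 cells were treated with compound for 24 h, with or without subsequent TNFα (20 ng/mL) for 30 min. Lysates were immunoblotted for PARP cleavage as the apoptosis marker. One of three to five similar experiments shown.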

[4] = molecular target: T3, Peroxisome proliferator-activated receptor gamma (Homo sapiens) (UniProt P37231); assay: Antagonist activity against PPARgamma ligand binding domain (unknown origin) expressed in human MCF7 cells assessed as inhibition of ROS-induced receptor transactivation at 10 uM after 18 hrs by luciferase reporter gene based mammalian one-hybrid assay; type: cell-based
T3 sequence (whole entry): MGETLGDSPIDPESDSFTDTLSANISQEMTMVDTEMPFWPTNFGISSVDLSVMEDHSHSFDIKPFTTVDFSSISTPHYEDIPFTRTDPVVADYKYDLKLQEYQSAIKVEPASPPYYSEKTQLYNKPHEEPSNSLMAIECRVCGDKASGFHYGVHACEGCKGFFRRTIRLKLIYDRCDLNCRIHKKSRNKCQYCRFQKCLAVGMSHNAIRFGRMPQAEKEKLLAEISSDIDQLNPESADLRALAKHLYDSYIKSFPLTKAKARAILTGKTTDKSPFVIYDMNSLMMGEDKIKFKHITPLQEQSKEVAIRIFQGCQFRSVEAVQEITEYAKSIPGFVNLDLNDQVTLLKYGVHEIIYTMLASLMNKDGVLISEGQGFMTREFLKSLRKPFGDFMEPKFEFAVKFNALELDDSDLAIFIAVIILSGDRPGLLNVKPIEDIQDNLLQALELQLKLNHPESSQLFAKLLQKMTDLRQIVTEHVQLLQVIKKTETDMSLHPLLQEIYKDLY

[5] = molecular target: T1, Retinoic acid receptor RXR-alpha (Homo sapiens); assay: Antagonist activity against RXRalpha in TNFalpha-stimulated human A549 cells assessed as inhibition of AKT phosphorylation at 5 and 10 uM pre-treated for 24 hrs before TNFalpha addition by Western blotting method; type: cell-based
Outline: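 A549 or HepG2 cells were exposed to compound for 24 h, then with or without TNFα (20 ng/mL) for 30 min more. Lysates were immunoblotted for AKT activation. One of three to five similar experiments shown.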

inhibition [1]: inactive
inhibition [2]: Active
inhibition [3]: Dose-dependent effect
inhibition [4]: Active
inhibition [5]: Active
SMILES: Cc1cc(=O)oc2c(/C=N/NC(=O)CSc3nc4ccccc4s3)c(O)ccc12
Activity (HepG2): Active
